Laboratory results: ChEMBL document CHEMBL3351380, “Antioxidant and antimicrobial studies on fused-ring pyrazolones and isoxazolones” (Bioorg Med Chem, 2014)
Converted amounts (≈) assume the structure as drawn. The source made the active and inactive calls. No cut-off for these calls is given here.

Assays:
[1] = Antioxidant activity assessed as DPPH radical scavenging activity after 30 mins by spectrophotometry; format: physicochemical
Method in brief: (§1)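 DPPH (0.51 mM in methanol) was mixed 1:1 by volume with the compound at several concentrations (100, 50, 25 … µg/mL range). Absorbance was read against a control, and % inhibition = (A0−As)/A0 ×100. Readings were taken at 30 min and 3 h, with ascorbic acid as the reference. Triplicate measurements.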

[2] = Antioxidant activity assessed as DPPH radical scavenging activity after 3 hrs by spectrophotometry; format: physicochemical; method in brief: as §1
[3] = Metal chelating activity of the compound assessed as formation of iron complex after 20 mins by spectrophotometry; format: physicochemical
Method in brief: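 Fe2+ chelation was measured by disruption of the o-phenanthroline–Fe2+ complex. O-phenanthroline (0.05% in methanol) and FeCl2 (0.1%) were mixed with the sample at various concentrations and held at room temperature for 20 min, then read at 510 nm. EDTA was the standard chelator. % chelation = (Acontrol−Asample)/Acontrol ×100, and IC50 came from plots of % chelation versus concentration. Triplicates.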

Candida albicans [4] = assay: Antifungal activity against Candida albicans by agar well diffusion method; format: functional
Candida albicans [5] = assay: Antifungal activity against Candida albicans assessed as zone of inhibition at 100 ug/ml by agar well diffusion method; format: functional; conditions: for zone of inhibition at 100 µg/mL: read-out: IZ
Method in brief: (§2)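 For the agar well diffusion screen, samples at 100 µg/mL were made from a stock of 10 mg in 1 mL EtOH diluted 1:1 (v/v) with Mueller-Hinton medium. The zone of inhibition was scored as 5–10 mm poor, 10–15 moderate, 15–20 good and 20–25 very good. Gentamycin and nystatin were the reference drugs. Strains were confirmed at the University of Botswana microbiology laboratory.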

Staphylococcus aureus [6] = assay: Antimicrobial activity against Staphylococcus aureus ATCC 25923 by agar well diffusion method; format: functional
Escherichia coli [7] = assay: Antimicrobial activity against Escherichia coli ATCC 8739 by agar well diffusion method; format: functional
Pseudomonas aeruginosa [8] = assay: Antimicrobial activity against Pseudomonas aeruginosa NCIMB 8295 by agar well diffusion method; format: functional
Bacillus subtilis [9] = assay: Antimicrobial activity against Bacillus subtilis NCIB 3610 by agar well diffusion method; format: functional; conditions: subsp. subtilis str. NCIB 3610
Staphylococcus aureus [10] = assay: Antimicrobial activity against Staphylococcus aureus ATCC 25923 assessed as zone of inhibition at 100 ug/ml by agar well diffusion method; format: functional; conditions: for zone of inhibition at 100 µg/mL: read-out: IZ; method in brief: as §2
Escherichia coli [11] = assay: Antimicrobial activity against Escherichia coli ATCC 8739 assessed as zone of inhibition at 100 ug/ml by agar well diffusion method; format: functional; conditions: for zone of inhibition at 100 µg/mL: read-out: IZ; method in brief: as §2
Pseudomonas aeruginosa [12] = assay: Antimicrobial activity against Pseudomonas aeruginosa NCIMB 8295 assessed as zone of inhibition at 100 ug/ml by agar well diffusion method; format: functional; method in brief: as §2
Bacillus subtilis [13] = assay: Antimicrobial activity against Bacillus subtilis NCIB 3610 assessed as zone of inhibition at 100 ug/ml by agar well diffusion method; format: functional; conditions: for zone of inhibition at 100 µg/mL: subsp. subtilis str. NCIB 3610, read-out: IZ; for Activity: subsp. subtilis str. NCIB 3610; method in brief: as §2

Compound	IC50 [1] [µg/mL]	IC50 [2] [µg/mL]	IC50 [3] [µg/mL]	MIC (Candida albicans [4])	Activity (Candida albicans [5])	MIC (Staphylococcus aureus [6])	MIC (Escherichia coli [7])	MIC (Pseudomonas aeruginosa [8])	MIC (Bacillus subtilis [9])	Activity (Staphylococcus aureus [10])	Activity (Escherichia coli [11])	Activity (Pseudomonas aeruginosa [12])	zone of inhibition at 100 µg/mL (Bacillus subtilis [13]) [mm]	zone of inhibition at 100 µg/mL (Candida albicans [5]) [mm]	Activity (Bacillus subtilis [13])	zone of inhibition at 100 µg/mL (Staphylococcus aureus [10]) [mm]	zone of inhibition at 100 µg/mL (Escherichia coli [11]) [mm]	zone of inhibition at 100 µg/mL (Pseudomonas aeruginosa [12]; read-out: IZ) [mm]
O=C(/C=C/c1cccc([N+](=O)[O-])c1)c1ccccc1	165.21 (≈ 652 µM)	112.5 (≈ 444 µM)	104.76 (≈ 414 µM)	–	–	–	–	–	–	–	–	–	–	–	–	–	–	–
NYSTATIN	–	–	–	< 0.02 µg/mL	–	–	–	–	–	–	–	–	–	–	–	–	–	–
COc1ccc(C2=CC3=NOC(=O)C3C(c3cccc([N+](=O)[O-])c3)C2)cc1 (stereo not drawn)	258.75 (≈ 710 µM)	118.69 (≈ 326 µM)	704.31 (≈ 1930 µM)	inactive	inactive	inactive	inactive	inactive	2.5 µg/mL (≈ 6.86 µM)	inactive	inactive	inactive	12	–	–	–	–	–
COc1ccc(C2=CC3=NNC(=O)C3C(c3cccc([N+](=O)[O-])c3)C2)cc1 (stereo not drawn)	86.74 (≈ 239 µM)	38.38 (≈ 106 µM)	85.58 (≈ 236 µM)	inactive	inactive	inactive	inactive	inactive	2.5 µg/mL (≈ 6.88 µM)	inactive	inactive	inactive	11	–	–	–	–	–
COc1ccc(C2=CC3=NNC(=O)C3C(c3cccc([N+](=O)[O-])c3)C2)c(OC)c1 (stereo not drawn)	88.75 (≈ 226 µM)	39.67 (≈ 101 µM)	84.39 (≈ 215 µM)	inactive	inactive	inactive	inactive	inactive	2.5 µg/mL (≈ 6.35 µM)	inactive	inactive	inactive	9	–	–	–	–	–
COc1ccc(C(=O)/C=C/c2cccc([N+](=O)[O-])c2)c(OC)c1	133.57 (≈ 426 µM)	96.22 (≈ 307 µM)	95.13 (≈ 304 µM)	–	–	–	–	–	–	–	–	–	–	–	–	–	–	–
O=C(/C=C/c1cccc([N+](=O)[O-])c1)c1ccc(Br)cc1	170 (≈ 512 µM)	122.8 (≈ 370 µM)	202.56 (≈ 610 µM)	–	–	–	–	–	–	–	–	–	–	–	–	–	–	–
CCOC(=O)C1C(=O)C=C(c2ccc(O)cc2)CC1c1cccc([N+](=O)[O-])c1 (stereo not drawn)	175 (≈ 459 µM)	86.67 (≈ 227 µM)	1014 (≈ 2660 µM)	2.5 µg/mL (≈ 6.56 µM)	–	inactive	inactive	inactive	2.5 µg/mL (≈ 6.56 µM)	inactive	inactive	inactive	12	13	–	–	–	–
O=C(O)CN(CCN(CC(=O)O)CC(=O)O)CC(=O)O [EDETIC ACID]	–	–	50.98 (≈ 174 µM)	–	–	–	–	–	–	–	–	–	–	–	–	–	–	–
GENTAMICIN	–	–	–	–	–	< 0.02 µg/mL	< 0.02 µg/mL	< 0.02 µg/mL	< 0.02 µg/mL	–	–	–	–	–	–	–	–	–
CCOC(=O)C1C(=O)C=C(c2ccc(OC)cc2)CC1c1cccc([N+](=O)[O-])c1 (stereo not drawn)	196.5 (≈ 497 µM)	98.53 (≈ 249 µM)	1028 (≈ 2600 µM)	inactive	inactive	inactive	inactive	inactive	inactive	inactive	inactive	inactive	–	–	inactive	–	–	–
O=C1NN=C2C=C(c3cccs3)CC(c3cccc([N+](=O)[O-])c3)C12 (stereo not drawn)	100.61 (≈ 296 µM)	63.78 (≈ 188 µM)	86.96 (≈ 256 µM)	0.313 µg/mL (≈ 0.922 µM)	–	2.5 µg/mL (≈ 7.37 µM)	2.5 µg/mL (≈ 7.37 µM)	2.5 µg/mL (≈ 7.37 µM)	0.313 µg/mL (≈ 0.922 µM)	–	–	–	22	23	–	9	11	10
O=C1O[C@H]([C@@H](O)CO)C(O)=C1O [ASCORBIC ACID]	37.78 (≈ 215 µM)	25.26 (≈ 143 µM)	–	–	–	–	–	–	–	–	–	–	–	–	–	–	–	–
CCOC(=O)C1C(=O)C=C(c2ccc(OC)cc2OC)CC1c1cccc([N+](=O)[O-])c1 (stereo not drawn)	195.65 (≈ 460 µM)	95.43 (≈ 224 µM)	1006.67 (≈ 2370 µM)	inactive	inactive	inactive	inactive	inactive	inactive	inactive	inactive	inactive	–	–	inactive	–	–	–
CCOC(=O)C1C(=O)C=C(c2ccccc2)CC1c1cccc([N+](=O)[O-])c1 (stereo not drawn)	165.21 (≈ 452 µM)	143.6 (≈ 393 µM)	1028.57 (≈ 2820 µM)	inactive	inactive	inactive	inactive	inactive	inactive	inactive	inactive	inactive	–	–	inactive	–	–	–
O=C1ON=C2C=C(c3ccc(O)cc3)CC(c3cccc([N+](=O)[O-])c3)C12 (stereo not drawn)	202.15 (≈ 577 µM)	118.69 (≈ 339 µM)	360.98 (≈ 1030 µM)	2.5 µg/mL (≈ 7.14 µM)	–	2.5 µg/mL (≈ 7.14 µM)	2.5 µg/mL (≈ 7.14 µM)	inactive	inactive	–	–	inactive	–	10	inactive	10	10	–
O=C1NN=C2C=C(c3ccccc3)CC(c3cccc([N+](=O)[O-])c3)C12 (stereo not drawn)	98.53 (≈ 296 µM)	59.5 (≈ 178 µM)	93.04 (≈ 279 µM)	inactive	inactive	2.5 µg/mL (≈ 7.5 µM)	inactive	inactive	2.5 µg/mL (≈ 7.5 µM)	–	inactive	inactive	13	–	–	12	–	–
O=C1NN=C2C=C(c3ccc(Br)cc3)CC(c3cccc([N+](=O)[O-])c3)C12 (stereo not drawn)	103.6 (≈ 251 µM)	77.89 (≈ 189 µM)	106.36 (≈ 258 µM)	2.5 µg/mL (≈ 6.06 µM)	–	2.5 µg/mL (≈ 6.06 µM)	inactive	inactive	2.5 µg/mL (≈ 6.06 µM)	–	inactive	inactive	13	10	–	13	–	–
COc1ccc(C2=CC3=NOC(=O)C3C(c3cccc([N+](=O)[O-])c3)C2)c(OC)c1 (stereo not drawn)	275 (≈ 697 µM)	140.02 (≈ 355 µM)	746.04 (≈ 1890 µM)	inactive	inactive	inactive	inactive	inactive	inactive	inactive	inactive	inactive	–	–	inactive	–	–	–
CCOC(=O)C1C(=O)C=C(c2cccs2)CC1c1cccc([N+](=O)[O-])c1 (stereo not drawn)	208.95 (≈ 563 µM)	133.66 (≈ 360 µM)	1030.56 (≈ 2770 µM)	2.5 µg/mL (≈ 6.73 µM)	–	inactive	inactive	inactive	2.5 µg/mL (≈ 6.73 µM)	inactive	inactive	inactive	12	8	–	–	–	–
O=C(/C=C/c1cccc([N+](=O)[O-])c1)c1cccs1	112.29 (≈ 433 µM)	90.73 (≈ 350 µM)	1029.41 (≈ 3970 µM)	–	–	–	–	–	–	–	–	–	–	–	–	–	–	–
O=C1ON=C2C=C(c3ccc(Br)cc3)CC(c3cccc([N+](=O)[O-])c3)C12 (stereo not drawn)	305.01 (≈ 738 µM)	218.75 (≈ 529 µM)	816.48 (≈ 1980 µM)	2.5 µg/mL (≈ 6.05 µM)	–	inactive	inactive	inactive	inactive	inactive	inactive	inactive	–	9	inactive	–	–	–
O=C(/C=C/c1cccc([N+](=O)[O-])c1)c1ccc(O)cc1	92.75 (≈ 344 µM)	40.67 (≈ 151 µM)	84.09 (≈ 312 µM)	–	–	–	–	–	–	–	–	–	–	–	–	–	–	–
COc1ccc(C(=O)/C=C/c2cccc([N+](=O)[O-])c2)cc1	135.27 (≈ 478 µM)	92.46 (≈ 326 µM)	97.32 (≈ 344 µM)	–	–	–	–	–	–	–	–	–	–	–	–	–	–	–
